The values below come from ChEMBL document CHEMBL4177755, “Combating Drug-Resistant Fungi with Novel Imperfectly Amphipathic Palindromic Peptides” (J Med Chem, 2018).

For data set [1], the system named is Candida albicans. Put plainly: Antifungal activity against Candida albicans cgmcc 2.2086 in presence of 12.5% human heat-inactivated serum by broth dilution method. In kind it is functional. For orientation: Broth dilution looks for growth in wells or tubes with falling amounts of substance.
Data set [2] relates to Candida albicans. Kind of data set: Antifungal activity against Candida albicans cgmcc 2.2086 in presence of 25% human heat-inactivated serum by broth dilution method. It is filed as functional.
Data set [3] concerns Candida albicans. Put plainly: Antifungal activity against Candida albicans cgmcc 2.2086 in presence of 50% human heat-inactivated serum by broth dilution method. In kind it is functional.
Data set [4] deals with Lipid bilayer. Kind of data set: Binding affinity to phosphatidylcholine/cholesterol large unilamellar vesicle assessed as induction of calcein leakage at 2 to 32 uM after 15 mins by spectrofluorophotometric method. The following applies: 0.25 h. The method in brief: (§1)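 Large unilamellar vesicles were made from PG/CL/PE (2:1:7), PC/PE/PI/ergosterol (5:4:1:2) or PC/cholesterol (10:1), loaded with 70 mM calcein in Tris/NaCl/EDTA buffer at pH 7.4, frozen and thawed 20 times, and extruded through 100 nm filters. Free dye was removed by gel filtration, and peptide-induced calcein release was measured.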

The test system of data set [5] is Lipid bilayer. Kind of data set: Binding affinity to phosphatidylglycerol/cardiolipin/phosphatidylethanolamine large unilamellar vesicle assessed as induction of calcein leakage at 2 to 32 uM after 15 mins by spectrofluorophotometric method. The method, boiled down:
as §1

Data set [6] relates to Escherichia coli. Put plainly: Disruption of cytoplasmic membrane electrical potential in Escherichia coli ATCC 25922 at MBC after 800 secs by DiSC3-5 dye-based fluorescence spectrophotometric method. In kind it is functional, organism-based.
Data set [7] deals with Escherichia coli. Kind of data set: Antibacterial activity against Escherichia coli ATCC 25922 after 18 hrs in presence of 50% human heat-inactivated serum by broth dilution method. In kind it is functional. The following applies: ATCC 25922, 18 h.
Data set [8] concerns Candida albicans. Put plainly: Fungicidal activity against fluconazole-resistant Candida albicans 56452 at 0.5 times MFC after 30 passages. In kind it is functional, organism-based. The method in brief:
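Resistance induction. C. albicans cultures were serially passaged by 100-fold dilution every 24 h in 2 mL RPMI 1640 containing sub-MFC peptide, and the MFC was retested at each passage. A control was passaged in RPMI 1640 alone.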

In data set [9] the test system is Escherichia coli. Kind of data set: Induction of cell wall permeabilization in Escherichia coli ATCC 25922 assessed as increase in NPN uptake by fluorescence spectrophotometric method. It is filed as functional, organism-based. The method in brief: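 Log-phase cells at OD600 0.2 in 5 mM HEPES (pH 7.4, 5 mM glucose) were preloaded with 10 μM NPN for 30 min, then peptide was added. Fluorescence (ex 350/em 420 nm) was followed until it plateaued and converted to % NPN uptake against initial and maximal fluorescence. Triplicate.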

In data set [10] the test system is Lipid bilayer. Kind of data set: Binding affinity to phosphatidylcholine/phosphatidylethanolamine/phosphatidylinositol/ergosterol large unilamellar vesicle assessed as induction of calcein leakage after 15 mins by spectrofluorophotometric method. The method in brief:
(§2)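 Compositions were PG/CL/PE 2:1:7 w/w/w (E. coli membrane mimic; lines 4,5) and PC/PE/PI/ergosterol 5:4:1:2 w/w/w/w (fungal membrane mimic; lines 2,3). Lipids underwent 20 freeze–thaw cycles and were extruded through 100 nm filters; free calcein was removed by gel filtration.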

The test system of data set [11] is Lipid bilayer. Kind of data set: Binding affinity to phosphatidylcholine/phosphatidylethanolamine/phosphatidylinositol/ergosterol large unilamellar vesicle assessed as induction of calcein leakage at 32 uM after 15 mins by spectrofluorophotometric method relative to control. The method, boiled down:
as §2

Data set [12] deals with Escherichia coli. Put plainly: Induction of membrane damage in Escherichia coli ATCC 25922 assessed as appearance of roughened and broken membrane at MBC after 1 hr by scanning electron microscopy. It is filed as functional, organism-based. The method in brief:
(§3)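 E. coli ATCC 25922 was treated at 1× MBC and C. albicans cgmcc 2.2086 at 1× MFC, each for 1 h. Untreated control cells were processed in parallel without peptide. Surface morphology was imaged by AFM and SEM, and ultrastructure by TEM.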

Data set [13] has as its system Escherichia coli. Put plainly: Induction of membrane damage in Escherichia coli ATCC 25922 assessed as appearance of roughened and broken membrane at MBC after 1 hr by atomic force microscopy. In kind it is functional, organism-based. The method, boiled down:
as §3

In data set [14] the test system is Candida albicans. Put plainly: Induction of membrane damage in Candida albicans cgmcc 2.2086 assessed as membrane creping at MFC after 1 hr by scanning electron microscopy. In kind it is functional, organism-based. The method, boiled down:
as §3

Data set [15] relates to Candida albicans. Kind of data set: Induction of membrane damage in Candida albicans cgmcc 2.2086 assessed as membrane creping at MFC after 1 hr by atomic force microscopy. It is filed as functional, organism-based. The method, boiled down: as §3
Data set [16] deals with Candida albicans. Kind of data set: Induction of membrane damage in Candida albicans cgmcc 2.2086 assessed as intracellular content leakage at MFC after 1 hr by atomic force microscopy. In kind it is functional, organism-based. The method in brief: (§4)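 E. coli ATCC 25922 or C. albicans cgmcc 2.2086 were treated with peptide at 1× MBC/MFC for 1 h alongside peptide-free controls, then imaged by AFM, SEM or TEM for membrane and ultrastructural changes.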

For data set [17], the system named is Candida albicans. Put plainly: Induction of membrane damage in Candida albicans cgmcc 2.2086 assessed as intracellular content leakage at MFC after 1 hr by transmission electron microscopy. In kind it is functional, organism-based. The method in brief: as §4
The subject of data set [18] is Escherichia coli. Put plainly: Induction of reactive oxygen species generation in Escherichia coli ATCC 25922 at 32 uM after 1 hr by DCFH-DA dye-based spectrofluorophotometric method relative to control. It is filed as functional. The method in brief: (§5)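 Intracellular ROS in peptide-treated cells were compared with untreated cells; values are mean ± SEM of three independent experiments.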

The subject of data set [19] is Candida albicans. Kind of data set: Induction of reactive oxygen species generation in Candida albicans cgmcc 2.2086 at 32 uM after 1 hr by DCFH-DA dye-based spectrofluorophotometric method relative to control. In kind it is functional. The method, boiled down:
as §5

In a further data set the test system is Lipopolysaccharide (LPS). Kind of data set: Displacement of BODIPY-TR-cadaverine from Escherichia coli O111:B4 LPS at 8 uM after 1 hr by spectrofluorophotometric method relative to control. The method in brief: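 Fluorescence-based displacement assay: peptide displaces BODIPY-TR-cadaverine from LPS; polymyxin B served as the LPS-binding reference.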
For data set [20], the system named is RAW264.7. Put plainly: Induction of endotoxin-neutralization in mouse RAW264.7 cells assessed as inhibition of LPS-induced TNFalpha secretion at 2 uM after 18 hrs by ELISA. It is filed as functional, cell-based. The method, boiled down: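 RAW 264.7 cells were stimulated with 50 ng/mL LPS with or without peptide at various concentrations. TNF-α in supernatants was measured by ELISA and NO by Griess reagent. Mean ± SEM of three independent experiments, compared against LPS alone.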
A general note: An ELISA detects its analyte on a solid surface through an enzyme-linked reagent.

A short description of data set [21]: Cytotoxicity against mouse RAW264.7 cells assessed as cell viability at 2 to 32 uM after 24 hrs by MTT assay relative to control. In kind it is cell-based. The note with it: read-out: Activity. The method, boiled down:
(§6)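 MTT viability assay. RAW264.7 or HEK293T cells at (1.0−2.0) × 10^5 per well were exposed to a peptide concentration series for 24 h at 37 °C in 5% CO2. MTT was then added at 0.5 mg/mL final for 4 h; formazan was dissolved in DMSO and read at 570 nm. Results average three independent trials.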
In general terms: Tetrazolium dyes change colour on reduction, which living cells bring about.

Data set [22] is described as follows: Cytotoxicity against HEK293T cells assessed as cell viability at 2 to 32 uM after 24 hrs by MTT assay relative to control. The following applies: human, read-out: Activity. In kind it is cell-based, HEK-293T. The method in brief: as §6
Data set [23] has as its system RAW264.7. Put plainly: Cytotoxicity against mouse RAW264.7 cells assessed as decrease in cell viability at 64 uM after 24 hrs by MTT assay relative to control. In kind it is cell-based. The note with it: raw264.7, 24 h. The method in brief: as §6
Another data set relates to HEK-293T. Kind of data set: Cytotoxicity against HEK293T cells assessed as decrease in cell viability at 64 uM after 24 hrs by MTT assay relative to control. The note with it: human. In kind it is cell-based. The method, boiled down:
as §6

Calls of active or inactive are those of the source. The calls are words filed in the database; no cut-off is given here.

In general, MIC refers to the lowest concentration found to suppress growth. On to `CC[C@H](C)[C@H](NC(=O)CN)C(=O)NCC(=O)N[C@@H](C)C(=O)N[C@H](C(=O)N[C@@H](CC(C)C)C(=O)N[C@@H](CCCCN)C(=O)N[C@H](C(=O)N[C@@H](CC(C)C)C(=O)N[C@H](C(=O)N[C@H](C(=O)NCC(=O)N[C@@H](CC(C)C)C(=O)N1CCC[C@H]1C(=O)N[C@@H](C)C(=O)N[C@@H](CC(C)C)C(=O)N[C@H](C(=O)N[C@@H](CO)C(=O)N[C@@H](Cc1c[nH]c2ccccc12)C(=O)N[C@H](C(=O)N[C@@H](CCCCN)C(=O)N[C@@H](CCCNC(=N)N)C(=O)N[C@@H](CCCCN)C(=O)N[C@@H](CCCNC(=N)N)C(=O)N[C@@H](CCC(N)=O)C(=O)N[C@@H](CCC(N)=O)C(N)=O)[C@@H](C)CC)[C@@H](C)CC)[C@@H](C)O)[C@@H](C)O)C(C)C)C(C)C` [MELITTIN], for which the MIC stood at 32 µM in the data set on Candida albicans [1], 32 µM in the data set on Candida albicans [2] and 64 µM in the data set with Candida albicans [3]. Besides, in the data set with Lipid bilayer [4], the outcome was Active. Moreover, the outcome in the data set with Lipid bilayer [5] and in the data set with Escherichia coli [6] was Active.

Broadly, the inhibition is the percentage by which the read-out fell short of the control. For H-RRIRIIIRIRR-NH2, the MIC with Escherichia coli [7] was found to be 8 µM; in the data set on Candida albicans [1], 2 µM; in the data set with Candida albicans [2], 4 µM; with Candida albicans [3] it was 8 µM. The result in the data set with Candida albicans [8], with Escherichia coli [12], in the data set with Escherichia coli [13], in the data set with Candida albicans [14], in the data set on Candida albicans [15] and in the data set on Candida albicans [16] was Active. In the data set on Candida albicans [17], the outcome was Active. Further, the Activity result was “Dose-dependent effect” in the data set with Escherichia coli [9], “Dose-dependent effect” with Lipid bilayer [10], 62% in the data set on Lipid bilayer [11] and “Not Active” in the data set with Lipid bilayer [4]. Besides, the “fold change (FC)” value in the data set on Escherichia coli [18] amounted to 2; in the data set on Candida albicans [19], 14. Also, the inhibition with Lipopolysaccharide (LPS) amounted to 95%. Moreover, the inhibition entry in the data set with RAW264.7 [20] was “Active”.

On to H-RWWRRWRRWWR-NH2, for which the viability at 24 h, up to 32 µM in [21] and in [22] was 70 to 80% in each case. In addition, the Activity entry with RAW264.7 [23] and in the data set with HEK-293T was “Toxic” in each case.

With H-WWRRWRRWW-NH2, the viability at 24 h, up to 32 µM in [21] and in [22] was 70 to 80% in each case. The Activity entry with RAW264.7 [23] and in the data set on HEK-293T was “Toxic” throughout.
